Source: PubChem BioAssay
NS3 helicase inh – inhibitors of HCV NS3 helicase, primary screen, biochemical, Cy5 molecular beacon fluorescence. 290,000 tested, 0.56% active. inhibition, % at 10.9 µM. AID 1800, 2009. NS3 helicase DNA unwinding;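 active = inhibition above the mean of all tested compounds plus 3 SD, set per campaign, cut at about 35% in these data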
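assay system = NS3 helicase fragment of HCV | buffer or medium = MOPS pH 6.5, MgCl2, DTT, Tween20, BSA | timing = 60 min unwinding reaction at 25 °C after ATP addition | signal = Cy5 beacon fluorescence read at start and 1 h | read-out basis = % inhibition of unwinding | control set = low DMSO, high thioflavine S at 110 µM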
MBD2 DNA inh – inhibitors of MBD2 binding to methylated DNA, primary screen, biochemical, TR-FRET, DNA-binding domain, human; 370,000 tested, 0.31% active; Methyl-CpG-binding domain protein 2 (Homo sapiens), Q9UBB5; inhibition, % at 4.4 µM; MBD2 binding to methylated oligonucleotide; AID 686964, 2013; in the data active = inhibition above about 13%
Target sequence (Q9UBB5 whole entry, looked up, the tested form may be a part): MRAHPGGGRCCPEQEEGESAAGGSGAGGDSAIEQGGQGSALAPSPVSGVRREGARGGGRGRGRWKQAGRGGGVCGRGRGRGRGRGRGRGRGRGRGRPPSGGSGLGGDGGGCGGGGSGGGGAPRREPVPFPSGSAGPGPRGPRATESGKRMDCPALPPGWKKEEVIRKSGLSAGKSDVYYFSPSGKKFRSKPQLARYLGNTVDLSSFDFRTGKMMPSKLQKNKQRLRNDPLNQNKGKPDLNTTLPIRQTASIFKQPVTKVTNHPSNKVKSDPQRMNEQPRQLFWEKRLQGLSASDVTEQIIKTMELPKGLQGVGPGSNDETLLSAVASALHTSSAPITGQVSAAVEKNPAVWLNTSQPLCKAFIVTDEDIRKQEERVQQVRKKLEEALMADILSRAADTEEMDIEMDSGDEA
UHRF1 MBD2 ctr – UHRF1 methylated DNA binding inhibitors, primary screen, counter-screen for MBD2 inhibitor project, biochemical, TR-FRET, human UHRF1, single concentration. E3 ubiquitin-protein ligase UHRF1 (Homo sapiens), Q96T88. UHRF1 binding to methylated oligo. inhibition, % at 4.4 µM. 370,000 tested, 0.75% active. AID 687016, 2013;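 also: UHRF1 SRA domain binding a hemimethylated CpG hairpin DNA probe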
SUMO1-SIM PPI – modulators of SUMO1 protein-protein interactions, primary screen, biochemical, uHTS | SUMO1 binding to a labelled peptide, TR-FRET, 1 h | Small ubiquitin-related modifier 1 (Homo sapiens), P63165 | 360,000 tested, 0.33% active | inhibition, % at 20 µM; in the data active = inhibition above about 37%
DNMT1 block – human DNMT1 methyltransferase inhibitors, primary screen, biochemical, molecular beacon, fluorescence, HinP1I cleavage, uHTS | DNA (cytosine-5)-methyltransferase 1 (Homo sapiens), P26358 | inhibition (reported as % activation of signal), % at 10 µM | 360,000 tested, 0.83% active | AID 588458, 2011; in the data active = inhibition above about 50%
DSG3 Ab inh – inhibitors of pemphigus antibody binding to DSG3, primary screen, biochemical, bead-based, flow cytometry, scFv-GFP | Desmoglein-3 (Homo sapiens), P32926 | DSG3-coupled beads, scFv-anti-DSG3-GFP binding; stronger effect = lower value | binding (percent of control), % at 10 µM | 310,000 tested, 0.48% active | AID 588358, 2011;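 active = binding more than 3 SD below its plate's average and above zero; inconclusive = below that plate limit but binding exactly zero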;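 also: hits lower antibody fragment binding to DSG3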
UHRF1 ctr MBD2 – UHRF1 methylated DNA binding inhibitors, counter-screen for MBD2 inhibitor project, biochemical, TR-FRET, human UHRF1. shares compounds with MBD2 DNA inh. UHRF1 binding to methylated oligonucleotide. inhibition, % at 4.4 µM. 1,000 tested, 25% active. AID 720530, 2013;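 also: UHRF1 SRA domain binding a labeled hemimethylated CpG hairpin DNA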
MBD2 confirm – inhibitors of MBD2 binding to methylated DNA, confirmation, biochemical, TR-FRET, DNA-binding domain, human; shares compounds with MBD2 DNA inh; AID 720531, 2013; TR-FRET MBD2-DBD binding to methylated oligonucleotide; inhibition, % at 4.4 µM; 1,000 tested, 26% active; in the data active = inhibition above about 14%
A number is an active result; – = inactive; ? = inconclusive; · = no result given. The list is not random: actives were taken first. Their share in the collection is about 2.5%. Rule as the data show it, unless noted: active = inhibition above about 21%; inactive = the rest.

SMILES	NS3 helicase inh	MBD2 DNA inh	UHRF1 MBD2 ctr	SUMO1-SIM PPI	DNMT1 block	DSG3 Ab inh	UHRF1 ctr MBD2	MBD2 confirm
O=C(Nc1nnc(SCC(=O)N2CCCCC2)s1)c1c(F)cccc1F	–	33	–	–	–	–	–	–
CCc1ccccc1NC(=O)CCS(=O)(=O)c1ccc(OC)cc1	–	40.5	75.0	–	–	–	–	–
Cc1cc(C)n2nc(SCc3nnc(-c4ccc(F)cc4)o3)nc2n1	–	·	·	·	·	·	·	·
COc1ccc(CNC(=O)C2=CC(c3ccc(OC)c(OC)c3)=NS(=O)(=O)N2C)cc1	–	–	–	–	–	–	·	·
CC[N+](CC)(CC)CCOc1ccc(/C=C/c2ccccc2)cc1	·	–	–	–	–	–	·	·
CCOc1ccc(N2CC(C(=O)Nc3nnc(Cc4ccc(OC)cc4)s3)CC2=O)cc1 (stereo not drawn)	–	33	65	–	–	–	–	–
Cc1noc(C)c1COc1ccc(C(=O)N2CCN(c3ccccn3)CC2)cc1	·	–	–	–	–	–	·	·
Nn1c(-c2ccc(O)cc2)nnc1-c1ccc(O)cc1	–	23	–	–	–	–	–	–
CCOC(=O)N1CCN(C(=O)c2ccc(C#CC3(O)CCCCC3)cc2)CC1	–	14.7	25.9	–	–	–	–	–
O=c1ccc2cc(O)c(O)cc2o1	–	71	94	–	–	–	–	–
COc1cccc(CC(=O)Nc2nc3ccccc3[nH]2)c1	–	–	–	–	–	–	·	·
O=C(C1=C(O)C(=O)N(CCN2CCOCC2)C1c1ccc(Cl)cc1)c1cc2ccccc2o1 (stereo not drawn)	–	16	–	–	–	–	–	–
COc1ccc(CNC(=O)CCNS(=O)(=O)c2ccc(Cl)cc2)cc1	–	–	–	–	–	·	·	·
O=C(CSc1nnc(-c2ccccc2)c(-c2ccccc2)n1)N1CCOCC1	–	–	–	–	–	–	·	·
COc1ccc(CCN2C(=O)CCC2(C)c2nnnn2Cc2ccccc2)cc1OC (stereo not drawn)	·	–	–	–	·	·	·	·
NC1=NC(=O)C(=Cc2ccccc2)S1	·	–	–	–	–	–	·	·
CCNC(=O)COC(=O)c1ccc(-n2nc(C)cc2C)cc1	–	–	–	–	–	–	·	·
COc1ccc2c(=O)c3c(=O)n(-c4ccccc4)c(-c4ccc(C)cc4)nc3oc2c1	–	19.1	–	–	–	·	–	67.5
COC(=O)c1ccc(Cn2cnc3c(N)ncnc32)cc1	·	–	–	–	–	–	·	·
COC(=O)c1cc(O)cc(OC)c1Oc1cc(C)cc(O)c1C(=O)O	·	14.0	28.8	44.0	–	–	56.4	30.4
CN(C)CCNC(=O)c1cccc2nc3cccc(F)c3nc12	·	35	23	–	55	·	35	37
N#Cc1c(NC(=O)/C=C/c2ccco2)sc2c1CCCC2	–	–	–	–	–	–	·	·
O=C(N/N=C/C=C/c1ccccc1)c1cc(C2CC2)[nH]n1	–	21	–	–	–	–	–	–
CC(C)C1Nc2ccc(C(=O)O)cc2C2C=CCC21 (stereo not drawn)	–	14	30	–	–	–	–	–
CC1(Oc2ccc(Cl)cc2)CCN(Cc2cccn2-c2nccs2)C1 (stereo not drawn)	·	–	–	–	–	·	·	·
